# Measurements: paper PMC9168489 (Proceedings of the National Academy of Sciences of the …, 2022)
# Where no end group is shown, it is not given here.
# Key:
# [1] = system: HTRA1; test: Soluble tau digest with HTRA1; type: biochemical, human; conditions: SDS-PAGE; for activation of HTRA1 by CAPN2: 0.5 µM HTRA1, 5 µM tau, 50 mM Tris pH 8.0, 37 °C, CAPN2 titration
# [2] = system: tau fibrils; test: Proteolysis of tau fibrils; type: biochemical; conditions: 2.5 µM tau fibrils, 2.5 µM HTRA1/HTRA1-CAPN2, 37 °C, 50 mM Tris HCl pH 8
# [3] = system: HTRA1ΔPDZ; test: Soluble tau digest with HTRA1ΔPDZ; type: biochemical, human; conditions: 50 µM peptide, 0.5 µM protease, 5 µM tau, 50 mM Tris pH 8.0, 37 °C; SDS-PAGE
# Procedure, shortened: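 Soluble tau (5 µM) digested by 0.5 µM protease (HTRA1ΔPDZ run alongside full-length HTRA1) in 50 mM Tris pH 8.0 at 37 °C. Peptides derived from the CAPN2 C terminus were added at 50 µM, with a no-peptide control. Samples were taken at several time points and tau cleavage was followed by SDS-PAGE.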
# [4] = system: HTRA2; test: Tau digest with HTRA2; type: biochemical, human; conditions: 0.5 µM HTRA2, 5 µM tau, 50 µM peptide, 50 mM Tris pH 8.0, 37 °C
# [5] = system: HTRA1 Asn311Ala; test: Tau digest with loop L3 mutant Asn311Ala; type: biochemical, human; conditions: 50 µM peptide
# Procedure, shortened: (§1)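 HTRA1 loop L3 point mutants were assayed by tau digestion, with or without 50 µM test peptides derived from the CAPN2 C terminus, to measure mutant activity.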
# [6] = system: HTRA1 Lys305Ala; test: Tau digest with loop L3 mutant Lys305Ala; type: biochemical, human; conditions: 50 µM peptide
# Procedure, shortened: as §1
# [7] = system: HTRA3; test: Tau digest with HTRA3; type: biochemical, human; conditions: 0.5 µM HTRA3, 5 µM tau, 50 µM peptide, 50 mM Tris pH 8.0, 37 °C
# [8] = molecular target: HTRA1 (human) (UniProt Q92743); test: ITC
# [9] = molecular target: HTRA1; test: ITC of HTRA1SA and CAPN2CA; type: binding, human; conditions: 500 µM HTRA1SA in syringe titrated to 10 µM CAPN2CA, 50 mM bicine, 150 mM NaCl pH 9.0, 37 °C
# [10] = system: tau; test: Soluble tau digest with CAPN2 alone; type: biochemical; conditions: buffers without Ca^2+
# Procedure, shortened: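 5 µM soluble tau was incubated with 0.5 µM CAPN2 in 50 mM Tris HCl, pH 8, at 37 °C. Aliquots were withdrawn at set time points and analysed by SDS-PAGE.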
# [11] = system: tau fibrils; test: Sedimentation assay of tau fibrils; type: biochemical; conditions: no Ca^2+, ultracentrifugation
# Procedure, shortened: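 Tau fibrils were incubated with HTRA1SA alone, the HTRA1SA–CAPN2 complex, CAPN2 alone, or no protein, then ultracentrifuged. Total sample taken before centrifugation, pellet and supernatant fractions were resolved by SDS-PAGE and stained with Coomassie.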
# [12] = system: tau fibrils; conditions: in the presence of Ca^2+; cited from earlier work
# [13] = system: HTRA1 (HEK293 cells); test: Coimmunoprecipitation of HTRA1 with CAPN2; type: cell-based, human; conditions: HEK293 lysates; Strep or Myc beads; n = 3
molecule,measurement,setting,value
HTRA1–CAPN2 complexes: hetero-oligomeric complex consisting of the cysteine protease calpain 2 (CAPN2) and HTRA1,degradation of soluble tau,"[1]; 5 µM tau, 0.5 µM HTRA1, 0.5 µM CAPN2, 37 °C, 50 mM Tris HCl pH 8",degradation of soluble tau was improved
same,proteolysis of tau fibrils,[2],a slight decrease of HTRA1 activity
LISWLCFSVL,activation of HTRA1ΔPDZ by peptides,[3],not activated
LISWLSFSDL,effect on HTRA2 activity,[4],HTRA2 weakly
same,activation of HTRA1 Asn311Ala,[5],still allowed activation
same,activation of HTRA1 Lys305Ala,[6],still allowed activation
same,effect on HTRA3 activity,[7],activated HTRA3 strongly
LISWLSDSEL,activation of HTRA1ΔPDZ by peptides,[3],activated wild-type but not HTRA1ΔPDZ
"CFD peptide, carboxyl terminus of complement factor D",Kd,[8],4 µM
"CAPN2: CAPN2 heterodimer consists of a cysteine protease and a regulatory subunit (protein, UniProt P17655 20-700; P04632 1-268, looked up) Calpain-2 catalytic subunit: SHDRAIKYLNQDYEALRNECLEAGTLFQDPSFPAIPSALGFKELGPYSSKTRGIEWKRPTEICADPQFIIGGATRTDICQGALGDCWLLAAIASLTLNEEILARVVPLNQSFQENYAGIFHFQFWQYGEWVEVVVDDRLPTKDGELLFVHSAEGSEFWSALLEKAYAKINGCYEALSGGATTEGFEDFTGGIAEWYELKKPPPNLFKIIQKALQKGSLLGCSIDITSAADSEAITFQKLVKGHAYSVTGAEEVESNGSLQKLIRIRNPWGEVEWTGRWNDNCPSWNTIDPEERERLTRRHEDGEFWMSFSDFLRHYSRLEICNLTPDTLTSDTYKKWKLTKMDGNWRRGSTAGGCRNYPNTFWMNPQYLIKLEEEDEDEEDGESGCTFLVGLIQKHRRRQRKMGEDMHTIGFGIYEVPEELSGQTNIHLSKNFFLTNRARERSDTFINLREVLNRFKLPPGEYILVPSTFEPNKDGDFCIRVFSEKKADYQAVDDEIEANLEEFDISEDDIDDGFRRLFAQLAGEDAEISAFELQTILRRVLAKRQDIKSDGFSIETCKIMVDMLDSDGSGKLGLKEFYILWTKIQKYQKIYREIDVDRSGTMNSYEMRKALEEAGFKMPCQLHQVIVARFADDQLIIDFDNFVRCLVRLETLFKIFKQLDPENTGTIELDLISWLCFSVL Calpain small subunit 1: MFLVNSFLKGGGGGGGGGGGLGGGLGNVLGGLISGAGGGGGGGGGGGGGGGGGGGGTAMRILGGVISAISEAAAQYNPEPPPPRTHYSNIEANESEEVRQFRRLFAQLAGDDMEVSATELMNILNKVVTRHPDLKTDGFGIDTCRSMVAVMDSDTTGKLGFEEFKYLWNNIKRWQAIYKQFDTDRSGTICSSELPGAFEAAGFHLNEHLYNMIIRRYSDESGNMDFDNFISCLVRLDAMFRAFKSLDKDGTGQIQVNIQEWLQLTMYS",Kd,[9],4 µM
same,digestion of tau by CAPN2,[10],does not digest tau
same,tau fibril dissociation (solubilization),"[11]; equimolar amounts, SDS-PAGE and Coomassie",Partial fibril dissociation
same,co-sedimentation with tau fibrils,[11],co-sedimentation of CAPN2 and fibrils
same,proteolysis of tau fibrils by CAPN2,[12],proteolyzes fibrils
same,activation of HTRA1 by CAPN2,[1],improved activation of HTRA1 by CAPN2 compared to the isolated C-terminal decapeptide
same,coimmunoprecipitation with HTRA1,[13],complex formation was supported by coimmunoprecipitations
CAPN2CA (protein) chain 1: SHDRAIKYLNQDYEALRNECLEAGTLFQDPSFPAIPSALGFKELGPYSSKTRGIEWKRPTEICADPQFIIGGATRTDICQGALGDAWLLAAIASLTLNEEILARVVPLNQSFQENYAGIFHFQFWQYGEWVEVVVDDRLPTKDGELLFVHSAEGSEFWSALLEKAYAKINGCYEALSGGATTEGFEDFTGGIAEWYELKKPPPNLFKIIQKALQKGSLLGCSIDITSAADSEAITFQKLVKGHAYSVTGAEEVESNGSLQKLIRIRNPWGEVEWTGRWNDNCPSWNTIDPEERERLTRRHEDGEFWMSFSDFLRHYSRLEICNLTPDTLTSDTYKKWKLTKMDGNWRRGSTAGGCRNYPNTFWMNPQYLIKLEEEDEDEEDGESGCTFLVGLIQKHRRRQRKMGEDMHTIGFGIYEVPEELSGQTNIHLSKNFFLTNRARERSDTFINLREVLNRFKLPPGEYILVPSTFEPNKDGDFCIRVFSEKKADYQAVDDEIEANLEEFDISEDDIDDGFRRLFAQLAGEDAEISAFELQTILRRVLAKRQDIKSDGFSIETCKIMVDMLDSDGSGKLGLKEFYILWTKIQKYQKIYREIDVDRSGTMNSYEMRKALEEAGFKMPCQLHQVIVARFADDQLIIDFDNFVRCLVRLETLFKIFKQLDPENTGTIELDLISWLCFSVL chain 2: MFLVNSFLKGGGGGGGGGGGLGGGLGNVLGGLISGAGGGGGGGGGGGGGGGGGGGGTAMRILGGVISAISEAAAQYNPEPPPPRTHYSNIEANESEEVRQFRRLFAQLAGDDMEVSATELMNILNKVVTRHPDLKTDGFGIDTCRSMVAVMDSDTTGKLGFEEFKYLWNNIKRWQAIYKQFDTDRSGTICSSELPGAFEAAGFHLNEHLYNMIIRRYSDESGNMDFDNFISCLVRLDAMFRAFKSLDKDGTGQIQVNIQEWLQLTMYS,activation of HTRA1 by CAPN2,[1],dose-dependent activation of HTRA1
"EWTDDDLVESL (not fully specified) [CCNH peptide, carboxyl terminus of cyclin H]",Kd,[8],40 µM
